Source: PubChem BioAssay (several laboratories)
Hits are enriched below; roughly 6.6% of the tested compounds scored in any of these assays.
Her2 expr inh = inhibitors of Her2 protein expression, primary screen, SKBR-3 cells, AlphaScreen, 66K library; Receptor tyrosine-protein kinase erbB-2 (Homo sapiens), P04626; SKBR-3 HER2 protein level, 18-24 h; hits give low values; HER2 level % of control, % at 10 µM; hit rate 0.69% among 65,000;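 active = HER2 level under 5% of the carrier-only control; inconclusive = no clear call, values can overlap the other calls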;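 also: 100% = DMSO carrier and 0% = 500 nM PU-H71 HSP90 inhibitor; lower value means stronger loss of Her2 protein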
HEK293 NFkB inh = inhibitors of PMA/ionomycin-induced NF-kB reporter, primary screen, antigen receptor NF-kB inhibitor project, cell-based, HEK-293 luciferase reporter, luminescence. hit rate 0.21% among 62,000. inhibition, % at 3 µM. HEK-293 NF-kB luciferase reporter;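 active = inhibition above the mean of all tested compounds plus 3 SD, cut at about 40% in these data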;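 also: 0% = stimulated DMSO wells and 100% = 10 µM reference inhibitor 5653914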
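Signal: luciferase luminescence; Material: HEK-293 cells with stable firefly luciferase reporter driven by four HIV NF-kB elements; Probe or stimulus: PMA with ionomycin; Replication: tested once; Times: 1 h compound pretreatment, then 16 h stimulation at 37 °C, 5% CO2; Benchmarks: DMSO and 10 µM reference inhibitor; Evaluation: per-plate % inhibition versus controls.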
BAP1 inh = inhibitors of BAP1 deubiquitinase, primary screen, biochemical, Ub-AMC fluorescence, kinetic; recombinant BAP1, Ub-AMC hydrolysis fluorescence kinetic; hits give low values; Ubiquitin carboxyl-terminal hydrolase BAP1 (Homo sapiens), Q92560; hit rate 0.48% among 72,000; calls only at 20 µM; AID 436, 2006;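 active = activity remaining at or below 50% of control, provided the compound also passes the data quality filters; inactive = the rest, including low values that fail the filters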;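 also: 100% = DMSO wells rate and 0% = substrate alone blank rate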
M1 antagonist = antagonists of rat M1 muscarinic receptor; Muscarinic acetylcholine receptor M1 (Rattus norvegicus), P08482; CHO-M1 cells, Fluo-4 calcium, ACh EC80 antagonist mode; hits give low values; B-score at 10 µM; hit rate 3.4% among 64,000; AID 628, 2007;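 active = calcium fluorescence response, raw or row-and-column corrected B-score, differing from the plate sample mean either way at a set confidence level, mostly lower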
M1 ag = M1 muscarinic receptor agonists, primary screen, CHO-M1 cells, Fluo-4 calcium, agonist mode; Fluo-4 calcium fluorescence; hits give high values; B-score at 10 µM; hit rate 3% among 64,000; AID 626, 2007;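 active = fluorescence rise, raw or as B-score row- and column-corrected plate score, outside the 99.7% band of its plate's samples, either direction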
JNK3 blocker = JNK3 kinase activity inhibitors, primary screen, biochemical, human, purified enzyme | AID 746, 2007 | inhibition, % at 8 µM | HTS | hit rate 0.61% among 60,000; in the data active = inhibition above about 17%;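 also: 0% = DMSO and 100% = reference inhibitor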
Target sequence (P53779 whole entry, looked up): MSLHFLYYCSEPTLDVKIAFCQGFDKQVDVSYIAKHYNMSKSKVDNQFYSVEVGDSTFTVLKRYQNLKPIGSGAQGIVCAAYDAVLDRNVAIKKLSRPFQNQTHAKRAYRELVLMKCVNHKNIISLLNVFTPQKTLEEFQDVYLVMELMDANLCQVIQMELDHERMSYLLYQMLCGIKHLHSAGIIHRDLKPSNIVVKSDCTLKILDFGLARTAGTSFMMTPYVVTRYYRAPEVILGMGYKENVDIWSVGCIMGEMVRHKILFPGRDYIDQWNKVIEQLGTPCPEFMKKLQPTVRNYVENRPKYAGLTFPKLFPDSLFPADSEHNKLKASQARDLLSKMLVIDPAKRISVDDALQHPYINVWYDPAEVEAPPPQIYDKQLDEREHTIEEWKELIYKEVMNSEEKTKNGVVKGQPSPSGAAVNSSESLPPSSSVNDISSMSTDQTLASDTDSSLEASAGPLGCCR
M1 ag confirm = rat M1 muscarinic receptor agonists, confirmation, CHO-M1 cells, Fluo-4 calcium, duplicate retest; shares compounds with M1 ag; hit rate 19% among 1,700; fluorescence change (max-min) at 10 µM; Fluo-4 calcium fluorescence, agonist mode; actives lie on both sides;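 active = fluorescence change differs from the solvent-only DMSO control mean at a set confidence level in both duplicate runs; inconclusive = differs from solvent-only control mean in just one of two runs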;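 also: an EC20 dose of acetylcholine follows compound addition during the same imaging run; raw fluorescence intensity difference in instrument units with no normalization to controls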
M4 agonist ctr = agonist activity at rat M4 receptor, confirmation, counter-screen for M1 allosteric modulator project, cell-based, agonist mode; CHO M4/Gqi5 cells, Fluo-4 calcium fluorescence; actives lie on both sides; hit rate 9% among 1,700; shares compounds with M1 ag; fluorescence change (max-min) at 10 µM;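 active = fluorescence change differing from the plate's solvent-only control wells at 99.7% confidence in both duplicates, whether higher or lower; inconclusive = differs from solvent controls in only one of two duplicates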
* = called active by the depositor; i = inactive; u = inconclusive; x = no result given.

SMILES | Her2 expr inh | HEK293 NFkB inh | BAP1 inh | M1 antagonist | M1 ag | JNK3 blocker | M1 ag confirm | M4 agonist ctr
Cc1cc(N2CCOCC2)nc2ccc(NC(=O)C3CCC(C)CC3)cc12 (configuration not stated) | 53.0 | 4.5 | x | -0.199 | 1.01 | x | x | x
Cc1ccc2oc(-c3ccc(N=CC=Cc4cccc([N+](=O)[O-])c4)cc3)nc2c1 | x | x | i | x | x | x | x | x
CCN1C(=S)SC(=O)C1=C1C=C(C)N(Cc2ccco2)C(C)=C1 | 187.2 | -39.8 | x | 0.169 | 27* | x | 135* | 234*
CC1=C(C(=O)Nc2ccc(C)cc2)C(c2cccc(Cl)c2)NC(=O)N1 (configuration not stated) | x | x | i | x | x | x | x | x
O=C1N(CCCN2C(=O)C3(OCCO3)c3ccccc32)c2ccccc2C12OCCO2 | 116.1 | 7.5 | i | 0.0319 | -0.292 | 2.5 | x | x
Cc1c(C(=O)N2CCc3ccccc3C2)sc2nc(-c3ccccc3)cn12 | 82.9 | -1.5 | i | -0.504 | 2.44* | -0.5 | -15.9 | u
CCC(Sc1nc(C)cc(=O)[nH]1)C(=O)Nc1nc2c(s1)CCCC2 (configuration not stated) | 83.4 | -2.1 | i | 0.0593 | -0.174 | 11.0 | x | x
CCOc1ccc(C(=O)Nc2ccc(Br)cn2)cc1 | x | x | i | x | x | x | x | x
CCCCCn1c(CNC(=O)c2cccs2)nc2ccccc21 | 98.3 | 9.5 | x | 0.193 | 0.045 | x | x | x
O=C(C1CC1)N1CCc2cc(S(=O)(=O)N3CCOCC3)ccc21 | 118.0 | 1.1 | i | 0.104 | 0.441 | 0.2 | x | x
Cc1ccc(S(=O)(=O)N2CCN(C(=O)c3cc(=O)[nH]c4ccccc34)CC2)c(C)c1 | 93.2 | 3.9 | i | -0.0104 | 4.71* | -2.8 | -27.8 | -49.9
Nc1c(Cl)c(Cl)nc(Cl)c1Cl | x | x | i | x | x | x | x | x
COc1ccc(-n2c(O)c(/C=N/n3cnnc3)c3ccccc3c2=O)cc1 | 123.0 | 10.7 | i | -0.431 | 14.8* | 1.9 | 164* | 138
COc1ccc(C2C(C#N)=C(N)N3C(=C2C#N)Sc2ccccc23)cc1 (configuration not stated) | 68.8 | 1.0 | i | -1.53 | 46.1* | 1.2 | 131* | 92.4
CCc1nc(NCc2ccccn2)c2oc3ccccc3c2n1 | 108.9 | 17.8 | x | -2.33 | 4.18* | x | -23.7* | u
Cc1ccc(Oc2ccc([N+](=O)[O-])cc2)cc1[N+](=O)[O-] | x | x | i | x | x | x | x | x
COc1ccc2nc3c(cc2c1)c(NC(=O)C1CCCO1)nn3CC(C)C (configuration not stated) | 69.5 | 7.4 | i | -0.82 | 4.27* | -7.9 | 3.29 | -23.5
COc1ccc(-c2noc(Cc3ccccc3OC)n2)cc1 | 107.3 | -4.8 | i | -0.391 | -0.0121 | -3.0 | x | x
N#Cc1c(NCCO)nc(NCc2ccccc2)c2c1CCN(Cc1ccccc1)C2 | 117.9 | 15.9 | i | -1.28 | 3.3* | -5.2 | -3.77 | -4.35
CN(C)CCNC(=O)C12CC3(C)CC(C)(CC(C)(C3)C1)C2 | 95.5 | x | i | -0.943 | 3.34* | -2.2 | u | -70.3
O=C(Nc1ccccc1NC(=O)c1c(F)c(F)c(F)c(F)c1F)c1c(F)c(F)c(F)c(F)c1F | 88.2 | 14.4 | i | -1.64 | 2.89* | -0.8 | -4.43 | u
COc1cc(C2NC(=O)NC(C)=C2C(=O)OCC(Cl)(Cl)Cl)cc(OC)c1OC (configuration not stated) | x | x | i | x | x | x | x | x
